STAT3 inh = reduces IL-6 driven STAT3 reporter signal. U3A cells, IL-6 STAT3-luciferase reporter, luminescence; host cell line lacks STAT1. inhibition, % at 5.5 µM. 190,000 tested, 0.89% active;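 active means inhibition above the mean inhibition across all screened compounds plus 3 SD, cut at about 44% in these data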
STAT1 act-1 = increases IFN-gamma driven STAT1 reporter signal | NIH 3T3 STAT1-luciferase reporter, luminescence; 100% = IFN-gamma alone, no compound | 200,000 tested, 2.6% active | activation (% of control), % at 5.5 µM;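 active means activation above the screen-wide mean activation plus 3 SD, cut at about 130% in these data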
APP 5'UTR act = activates APP 5'UTR luciferase reporter. SH-SY5Y APP 5'UTR luciferase reporter, luminescence; zero percent = DMSO vehicle wells. activation, % at 2 µM. 190,000 tested, 1% active. AID 1276;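 active means activation above a set limit, based on mean plus 3 SD of controls, cut at about 140% in these data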
STAT3 act-1 = increases IL-6 driven STAT3 reporter signal; AID 871; activation (% of control), % at 5.6 µM; U3A cells, IL-6 STAT3-luciferase reporter, luminescence; 100% = signal with IL-6 EC80 alone; 190,000 tested, 0.91% active;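 active means activation above the screen-wide mean of compound activation plus 3 SD, cut at about 130% in these data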
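Detection: reporter luminescence signal / Assay system: STAT1-lacking human U3A cells, STAT3 luciferase reporter / Incubation: compound pre-incubation 1 h before IL-6, then 6 h stimulation at 37 °C / Control set: IL-6-only high control / Read-out: % activation relative to IL-6 control / Probe or stimulus: Interleukin-6, 33 ng/mL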
STAT1 inh = STAT1 signaling inhibition | NIH 3T3 STAT1-luciferase reporter, IFN-gamma, luminescence | inhibition, % at 5.5 µM | 200,000 tested, 0.35% active;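 active means inhibition above a set limit, the mean inhibition across all tested compounds plus 3 SD, cut at about 34% in these data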
NF-kB neuron act = raises NF-kB expression in human neuronal cells; 190,000 tested, 1.6% active; NF-kB reporter expression; stronger effect = higher value; fold change at 12.5 µM; in the data active means fold change above about 3.3
STAT3 act-2 = confirmation of STAT3 signaling activators. shares compounds with STAT3 act-1. AID 1267. U3A STAT3-luciferase reporter, IL-6 potentiation, luminescence; U3A cells lack STAT1; 100 means same as IL-6 alone. 1,200 tested, 64% active. potentiation (% of control), % at 5.7 µM;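 active means percent activation of the STAT3 luciferase reporter above a set limit taken from the earlier primary screen, cut at about 130% in these data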
NFkB act STAT3ct = activates NF-kappaB, counter-screen to STAT3 activators | shares compounds with STAT3 act-1 | human cells, NF-kappaB reporter activation | activation (% of control), % at 5.7 µM | 1,200 tested, 11% active; in the data active means activation above about 120%;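 further: reporter induced by TNF-alpha stimulation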
STAT1 act-2 = activates STAT1, counter-screen to STAT3 activators; activation (% of control), % at 5.7 µM; shares compounds with STAT3 act-1; AID 1318; 1,200 tested, 13% active; NIH 3T3 STAT1-luciferase reporter, IFN-gamma, luminescence;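 active means activation above the solvent-only control well mean plus 3 SD, set per screening run, cut at about 120% in these data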
Large screens that a line does not name were inactive (follow-up assays come after a bar, where shown). In the library only some 4.9% were active in any assay of this set; here they are far more common.

CC(C)COc1ccc(C(=O)Nc2ccc([N+](=O)[O-])cc2)cc1	none
CCOC(=O)N1CCN(C(=O)CSCC(=O)Nc2nc(-c3ccc(OC)cc3)cs2)CC1	none
Cc1csc(NC(=O)C2CCCO2)n1 (centres undefined)	none
CCOc1ccc(NC(=O)Cn2cncc2-c2ccc([N+](=O)[O-])cc2)cc1	none
Cc1occc1C(=O)Nc1cccc([N+](=O)[O-])c1	none
CSc1nsc(SCC(=O)NC2CCCCC2)n1	STAT3 act-1 137.0 | STAT3 act-2 inactive | NFkB act STAT3ct inactive | STAT1 act-2 inactive
CN(C)c1ccc(P(=O)(Nc2cccc(C(F)(F)F)c2)N2CCOCC2)c(NC(=O)c2cccs2)c1 (centres undefined)	STAT3 act-1 140 | STAT3 act-2 inactive | NFkB act STAT3ct inactive | STAT1 act-2 inactive
COc1ccc(-n2nc([N+](=O)[O-])c(=NCCC3=CCCCC3)n2O)cc1	none
COc1ccccc1NC(=O)c1ccc(Cl)c(S(=O)(=O)N2CCOCC2)c1	none
CC1=NN(c2ccc([N+](=O)[O-])cc2)C(=O)/C1=C\N(C)C	none
Cn1c(=O)c2c(nc(N3CCCC3)n2CC(O)CO)n(C)c1=O (centres undefined)	STAT3 act-1 141.3 | STAT3 act-2 inactive | NFkB act STAT3ct inactive | STAT1 act-2 inactive
COCCn1c(SCc2nc3ccccc3s2)nc2ccccc21	STAT3 act-1 147 | STAT3 act-2 146 | NFkB act STAT3ct 122 | STAT1 act-2 140
Cc1ccc(S(=O)(=O)Nc2cc(C(C(=O)OC(C)C)C(=O)C(F)(F)F)c(O)c3ccccc23)c(C)c1 (centres undefined)	STAT3 act-1 138.2 | STAT3 act-2 inactive | NFkB act STAT3ct inactive | STAT1 act-2 inactive
Cc1ccc(/C=N/NC(=O)Cc2c[nH]c3ccccc23)c(C)c1	STAT3 act-1 142 | STAT3 act-2 inactive | NFkB act STAT3ct inactive | STAT1 act-2 inactive
COCCNc1nnc(SCC(=O)c2c[nH]c3ccccc23)s1	STAT3 act-1 141 | STAT3 act-2 136 | NFkB act STAT3ct inactive | STAT1 act-2 inactive
COC(=O)c1ccc(-c2ccc(/C=N/NC(=O)CC3(C)OCCCO3)o2)cc1	none
O=c1[nH]c(NC2CCCCC2)c([N+](=O)[O-])c(=O)[nH]1	none
N#C/C(=C\c1ccc(N2CCCCC2)o1)C(N)=O	none
CC(=O)Nc1ccc(S(=O)(=O)Nc2nc3ccc(C)cc3s2)cc1	none
COc1cccc(-c2nc(N3CCCCC3C)c3ccccc3n2)c1O (centres undefined)	STAT3 act-1 138 | STAT3 act-2 138 | NFkB act STAT3ct inactive | STAT1 act-2 inactive
CCC(Sc1nnnn1-c1ccccc1)C(=O)Nc1nc2ccccc2s1 (centres undefined)	STAT3 act-1 157 | STAT3 act-2 155 | NFkB act STAT3ct inactive | STAT1 act-2 inactive
Cc1ccc(C(=O)Nc2ccc(C(=O)N/N=C/c3c[nH]c4ccccc34)cc2)cc1	STAT3 act-1 148 | STAT3 act-2 inactive | NFkB act STAT3ct inactive | STAT1 act-2 inactive
COCc1cc(C)nc2sc(C(=O)NN)c(-n3cccc3)c12	STAT3 act-1 136.8 | STAT3 act-2 139.0 | NFkB act STAT3ct inactive | STAT1 act-2 inactive
Cc1nn(CC(=O)NCc2cc3ccccc3[nH]2)c(C)c1[N+](=O)[O-]	STAT3 act-1 138 | STAT3 act-2 161 | NFkB act STAT3ct inactive | STAT1 act-2 inactive
Cc1ccc2nc3c(nc2c1)-c1ccccc1C3=O	STAT3 act-1 174 | STAT3 act-2 159 | NFkB act STAT3ct inactive | STAT1 act-2 129
COc1cc(OC)c(NC(=O)c2ccccc2F)cc1Cl	STAT3 act-1 138 | STAT3 act-2 inactive | NFkB act STAT3ct inactive | STAT1 act-2 inactive
CC(=O)Nc1cccc(-c2csc(N)n2)c1	none (no result: NF-kB neuron act)
CCn1c(/C=C2\C(=O)N(C)c3ccccc32)nc2ccccc2c1=O	STAT3 act-1 137 | STAT3 act-2 inactive | NFkB act STAT3ct inactive | STAT1 act-2 inactive
Cc1ccc2cc(CCNC(=O)c3ccco3)c(=O)[nH]c2c1	none
Cc1ccc2c(c1)C(=O)C(=O)N2CCCOc1ccccc1C	none
CN(C)S(=O)(=O)N1CCc2ccccc21	STAT3 act-1 146 | STAT3 act-2 inactive | NFkB act STAT3ct inactive | STAT1 act-2 inactive
COC(=O)c1cccc(C(=O)Nc2cnc3ccccc3c2)n1	STAT3 act-1 183 | STAT3 act-2 162 | NFkB act STAT3ct inactive | STAT1 act-2 122
CC1CCN(c2ccccc2NC(=O)c2ccc(C#N)cc2F)CC1	none
CC1=NN(c2ccc(Cl)cc2)C(=O)C1C(c1cccc(O)c1)c1c(C)[nH]n(-c2ccc(Cl)cc2)c1=O (centres undefined)	STAT3 act-1 146 (no result: APP 5'UTR act) | STAT3 act-2 160 | NFkB act STAT3ct inactive | STAT1 act-2 inactive
CS(=O)(=O)Nc1ccc(C(=O)Nc2ccc3c(c2)OCCO3)cc1	none
CC(=O)Nc1cccc(C(=O)NC(C)c2ccc(S(N)(=O)=O)cc2)c1 (centres undefined)	STAT3 act-1 147.8 | STAT3 act-2 inactive | NFkB act STAT3ct inactive | STAT1 act-2 inactive
COc1cc(C(=O)NCCOc2cccc3cccnc23)cc(OC)c1OC	none
O=C(NCc1cccs1)c1ccc(N2CCCC2=O)cc1	none
COc1cc(/C=N/NC(N)=S)ccc1OCC(=O)Nc1ccc(C)cc1	STAT3 act-1 154 | STAT3 act-2 inactive | NFkB act STAT3ct inactive | STAT1 act-2 inactive
C=CCOc1ccc(Br)cc1CNC(C)(C)C	none
COc1ccc(/C(N)=N/OC(=O)c2cccc([N+](=O)[O-])c2)cc1OC	none (no result: APP 5'UTR act)
O=S(=O)(Nc1nc2ccccc2s1)c1ccc(Cl)s1	STAT3 act-1 138 | STAT3 act-2 inactive | NFkB act STAT3ct inactive | STAT1 act-2 inactive
Cc1c(Cl)ccc2c1NC(=O)[C@]21[C@@H]2C(=O)N(Cc3ccccc3)C(=O)[C@@H]2[C@@H]2CCCN21	STAT3 act-1 141.0 | STAT3 act-2 inactive | NFkB act STAT3ct inactive | STAT1 act-2 inactive
Cn1c(CNC(=O)c2ccccc2F)nnc1SCc1nc2ccccc2c(=O)[nH]1	none
Cc1nc([N+](=O)[O-])c(Br)n1Cc1ccc(Cl)c(Cl)c1	STAT3 act-1 139 | STAT3 act-2 inactive | NFkB act STAT3ct inactive | STAT1 act-2 inactive
COc1ccc(NC(=O)Nc2ccc(Cc3ccncc3)cc2)c(OC)c1	none
